Results: ChEMBL document CHEMBL1125718, “Synthesis and biological evaluation of dipeptidyl and tripeptidyl polyoxin and nikkomycin analogues as anticandidal prodrugs” (1991)
Values after ≈ are worked out from the molar mass of the structure shown.

How the values were obtained:
[1] = molecular target: Chitin synthase 1 (Candida albicans) (UniProt P23316); experiment: Compound was tested for its ability to inhibit chitin synthetase using Candida albicans strain H-317.; type: functional
Procedure, shortened: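 Mixed membrane fraction from C. albicans H-317 was used as the source of total chitin synthetase. Activity was measured with and without polyoxin compounds as N-acetylglucosamine incorporation into chitin. The value is the concentration giving 50% inhibition.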

Candida albicans [2] = experiment: Compound was tested for its lowest concentration at which growth of H-317 strain of Candida albicans was clearly inhibited.; type: functional
Candida albicans [3] = experiment: (§1) Compound was tested for percent inhibition of transport of (Leu)2 into Candida albicans H-317.; type: functional; parameters: concentration or dose not given beside the values
Procedure, shortened: (§2)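 Uptake of labeled dileucine was measured with analogues added at 10-fold the molar concentration of the transport substrate. Samples were taken at 0, 1, 2, 3 and 4 min, collected on prewet 0.45 µm filters and washed twice with cold water. Rate was expressed as nmol peptide per mg dry-weight cells per min.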

Candida albicans [4] = experiment: Compound was tested for percent inhibition of transport of (Met)3 into Candida albicans H-317.; parameters: concentration or dose not given beside the values
Candida albicans [5] = experiment: Compound was tested for its lowest concentration at which growth of 124 strain of Candida albicans was clearly inhibited.; type: functional
Candida albicans [6] = experiment: Compound was tested for its lowest concentration at which growth of 124N5 strain of Candida albicans was clearly inhibited.; type: functional
Candida albicans [7] = experiment: Compound was tested for rate of hydrolysis (percent hydrolyzed per 10 min) by cell extract from Candida albicans H-317.; type: functional
Procedure, shortened: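 Antibiotic (0.5 mg in H2O–DMSO 50:50) was mixed with cell extract of C. albicans H-317 (3.75 mg protein/mL) and incubated at 36 °C. Portions were withdrawn every 20 min and analysed directly by TLC and HPLC. Nle-UPOC served as control.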

Candida albicans [8] = experiment: Compound was tested for percent inhibition of transport of (Met)3 into Candida albicans H-317.
Candida albicans [9] = experiment: as §1; type: functional; procedure, shortened: as §2
Candida albicans [10] = experiment: Compound was tested for percent inhibition of transport of (Met)3 into Candida albicans H-317.; parameters: concentration or dose not given beside the values; remark: listed apart in the source

Sequence of Chitin synthase 1 (Candida albicans) (P23316 whole entry, looked up): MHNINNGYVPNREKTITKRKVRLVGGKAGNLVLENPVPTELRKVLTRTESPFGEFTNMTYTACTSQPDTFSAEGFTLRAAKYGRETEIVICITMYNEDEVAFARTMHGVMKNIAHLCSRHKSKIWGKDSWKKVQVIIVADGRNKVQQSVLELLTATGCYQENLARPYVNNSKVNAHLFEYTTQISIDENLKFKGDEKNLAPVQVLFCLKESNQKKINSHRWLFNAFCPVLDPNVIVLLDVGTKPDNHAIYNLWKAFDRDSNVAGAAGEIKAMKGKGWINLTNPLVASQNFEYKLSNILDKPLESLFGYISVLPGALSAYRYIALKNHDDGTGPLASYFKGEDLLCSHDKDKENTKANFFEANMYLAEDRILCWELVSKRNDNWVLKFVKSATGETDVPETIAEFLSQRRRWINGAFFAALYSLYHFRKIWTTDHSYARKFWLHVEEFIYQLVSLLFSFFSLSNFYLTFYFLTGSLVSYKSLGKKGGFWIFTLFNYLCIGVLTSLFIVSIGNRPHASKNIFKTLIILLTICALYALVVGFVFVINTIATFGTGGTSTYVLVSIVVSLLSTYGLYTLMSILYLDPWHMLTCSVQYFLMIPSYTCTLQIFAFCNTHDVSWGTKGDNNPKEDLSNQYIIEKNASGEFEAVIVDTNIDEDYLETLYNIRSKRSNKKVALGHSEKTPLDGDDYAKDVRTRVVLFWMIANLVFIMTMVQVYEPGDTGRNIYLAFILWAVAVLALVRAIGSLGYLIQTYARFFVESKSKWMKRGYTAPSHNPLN

Row | ID50 [1] | MIC (Candida albicans [2]) | MIC (Candida albicans [5]) | MIC (Candida albicans [6]) | Compound | Transport inhibition (Candida albicans [3]) | Transport inhibition (Candida albicans [4]) | Hydrolysis (Candida albicans [7]) | Transport inhibition (Candida albicans [8]) | Transport inhibition (Candida albicans [9]) | Transport inhibition (Candida albicans [10])
1 | 2 µg/mL (≈ 4.42 µM) | > 1000 µg/mL | > 1000 µg/mL | > 1000 µg/mL | N[C@@H](Cc1cccc(F)c1)C(=O)N[C@H](C(=O)O)[C@H]1O[C@@H](n2ccc(=O)[nH]c2=O)[C@H](O)[C@@H]1O | 6% | 0% | 33 |  |  | 
2 | 20 µg/mL (≈ 32.2 µM) | 333 µg/mL (≈ 537 µM) | 333 µg/mL (≈ 537 µM) | 666 µg/mL (≈ 1070 µM) | CC(C)C[C@H](N)C(=O)N[C@H](C(=O)N[C@H](C(=O)O)[C@H]1OC(n2cc(CO)c(=O)[nH]c2=O)[C@H](O)[C@@H]1O)[C@H](O)[C@@H](O)COC(N)=O (stereo partly specified) | 0% | 27% | 5 |  |  | 
3 | 0.5 µg/mL (≈ 0.923 µM) | > 666 µg/mL | 666 µg/mL (≈ 1230 µM) | > 666 µg/mL | CCCCCCCC(=O)NCCCC[C@H](N)C(=O)N[C@H](C(=O)O)[C@H]1O[C@@H](n2ccc(=O)[nH]c2=O)[C@H](O)[C@@H]1O |  |  | 0 | 10% | 50% | 
4 |  | > 1000 µg/mL | > 1000 µg/mL | > 1000 µg/mL | NC(Cc1cccc(F)c1)C(=O)O (racemic) [M-FLUOROPHENYLALANINE] |  |  |  |  |  | 
5 | 100 µg/mL (≈ 240 µM) | > 1000 µg/mL | > 1000 µg/mL | > 1000 µg/mL | NCCOC[C@H](N)C(=O)N[C@H](C(=O)O)[C@H]1O[C@@H](n2ccc(=O)[nH]c2=O)[C@H](O)[C@@H]1O | 58% | 0% | 0 |  |  | 
6 | 0.8 µg/mL (≈ 1.58 µM) | 40 µg/mL (≈ 78.8 µM) | 20 µg/mL (≈ 39.4 µM) | 166 µg/mL (≈ 327 µM) | NC(=O)OC[C@H](O)[C@@H](O)[C@H](N)C(=O)N[C@H](C(=O)O)[C@H]1O[C@@H](n2cc(CO)c(=O)[nH]c2=O)[C@H](O)[C@@H]1O [POLYOXIN B] | 0% | 0% |  |  |  | 
7 | 100 µg/mL (≈ 164 µM) | > 666 µg/mL | 666 µg/mL (≈ 1090 µM) | > 666 µg/mL | CC(C)C[C@H](N)C(=O)N[C@H](C(=O)N[C@H](C(=O)O)[C@H]1OC(n2ccc(=O)[nH]c2=O)[C@H](O)[C@@H]1O)[C@H](C)[C@H](O)c1ccc(O)cn1 (stereo partly specified) | 0% | 28% | 33 |  |  | 
8 | 80 µg/mL (≈ 101 µM) | > 666 µg/mL | > 666 µg/mL | > 666 µg/mL | CCCCCCCC(=O)NCCCC[C@H](NC(=O)[C@@H](N)CCCCNC(=O)CCCCCCC)C(=O)N[C@H](C(=O)O)[C@H]1OC(n2ccc(=O)[nH]c2=O)[C@H](O)[C@@H]1O (stereo partly specified) | 60% |  | 0 |  |  | 56%
9 | 100 µg/mL (≈ 206 µM) | 250 µg/mL (≈ 515 µM) | 500 µg/mL (≈ 1030 µM) | 1000 µg/mL (≈ 2060 µM) | COC(=O)/C=C/C(=O)NC[C@H](N)C(=O)N[C@H](C(=O)O)[C@H]1O[C@@H](n2ccc(=O)[nH]c2=O)[C@H](O)[C@@H]1O | 7% |  | 0 |  |  | 0%
10 | 30 µg/mL (≈ 49.3 µM) | 166 µg/mL (≈ 273 µM) | 83 µg/mL (≈ 136 µM) | 333 µg/mL (≈ 547 µM) | CC(C)C[C@H](N)C(=O)N[C@H](C(=O)N[C@H](C(=O)O)[C@H]1OC(n2cc(C=O)nc2O)[C@H](O)[C@@H]1O)[C@H](C)[C@H](O)c1ccc(O)cn1 (stereo partly specified) | 0% |  | 33 |  |  | 22%
11 | 50 µg/mL (≈ 76.4 µM) | > 666 µg/mL | > 666 µg/mL | > 666 µg/mL | CCCCCCCC(=O)NCCCC[C@H](NC(=O)[C@@H](N)CC(C)C)C(=O)N[C@H](C(=O)O)[C@H]1OC(n2ccc(=O)[nH]c2=O)[C@H](O)[C@@H]1O (stereo partly specified) | 0% |  | 0 |  |  | 32%
12 | 0.1 µg/mL (≈ 0.202 µM) | 5 µg/mL (≈ 10.1 µM) | 2.5 µg/mL (≈ 5.05 µM) | 333 µg/mL (≈ 672 µM) | C[C@@H]([C@H](N)C(=O)N[C@H](C(=O)O)[C@H]1O[C@@H](n2cc(C=O)nc2O)[C@H](O)[C@@H]1O)[C@H](O)c1ccc(O)cn1 | 90% |  | 0 |  |  | 30%
13 | 0.3 µg/mL (≈ 0.606 µM) | 20 µg/mL (≈ 40.4 µM) | 10 µg/mL (≈ 20.2 µM) | 666 µg/mL (≈ 1340 µM) | C[C@@H]([C@H](N)C(=O)N[C@H](C(=O)O)[C@H]1O[C@@H](n2ccc(=O)[nH]c2=O)[C@H](O)[C@@H]1O)[C@H](O)c1ccc(O)cn1 [NIKKOMYCIN] | 80% | 20% | 0 |  |  | 
